Results as given in ChEMBL document CHEMBL4373712, “Bioactivatable Pseudotripeptidization of Cyclic Dipeptides To Increase the Affinity toward Oligopeptide Transporter 1 for Enhanced Oral Absorption: An Application to Cyclo(l-Hyp-l-Ser) (JBP485)” (J Med Chem, 2019).
Activity calls are given as the source filed them. The calls are words filed in the database; no cut-off is given here.

How the values were obtained:
Rattus norvegicus [1] = test: Anti-hepatitis activity in ANIT-induced ip dosed Sprague-Dawley rat model of cholestasis assessed as reduction in serum total bilirubin level administered 30 mins prior to ANIT challenge and subsequent dosing at 8, 22, 32, and 46 hrs post ANIT challenge and measured 48 hrs post ANIT challenge; type: functional, organism-based
How it was run: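 Male SD rats, 6 weeks old, fasted 12 h, 6 per group. Cholestasis induced by ANIT 50 mg/kg ip in olive oil. Test agents were given in water; UDCA 100 mg/kg was given orally in CMC-Na. Dosing at 30 min before and 8, 22, 32 and 46 h after ANIT. Serum taken from the abdominal aorta under chloral hydrate anesthesia at 48 h; total bilirubin measured with an assay kit.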

[2] = Tmax in Sprague-Dawley rat assessed as JBP485 level at 100 mg/kg, po by LC-MS/MS analysis; type: ADME, organism-based; settings: in vivo
How it was run: (§1)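 Male SD rats (200–250 g) fasted 12 h, given JBP485 or prodrug (calculated as JBP485) orally at 12 or 100 mg/kg. Jugular blood sampled 0.083–10 h, plasma JBP485 by UPLC-MS/MS; n=6.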

[3] = AUC (0 to t) in Beagle dog at 12 mg/kg, po by UPLC-MS/MS analysis; type: ADME, organism-based, Canis lupus familiaris; settings: in vivo
How it was run: (§2)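 Male beagle dogs, 2 years old, 8-10 kg, n=6. Single oral dose of 12 mg/kg (prodrug dosed as JBP485 equivalent) given in aqueous solution. Jugular venipuncture blood taken at 0.167-8 h into sodium heparin tubes. Plasma JBP485 measured by UPLC-MS/MS; AUC0-t and Cmax from the concentration-time profiles.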

[4] = AUC (0 to t) in Sprague-Dawley rat at 12 mg/kg, po by UPLC-MS/MS analysis; type: ADME, organism-based; settings: in vivo
How it was run: (§3)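 Male SD rats, 200-250 g, fasted 12 h with water, n=6. Oral dose of 12 mg/kg as JBP485 equivalent; dose-effect arms at 12 and 100 mg/kg. JBP485 given iv at 6 mg/kg as the reference. Jugular blood taken at 0.083-10 h. Plasma JBP485 by UPLC-MS/MS. Absolute F = (AUCpo×Div)/(AUCiv×Dpo)×100%, using AUC0-t.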

[5] = Tmax in Sprague-Dawley rat at 12 mg/kg, po by UPLC-MS/MS analysis; type: ADME, organism-based; settings: in vivo
How it was run: (§4)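 Fasted male SD rats (200–250 g), oral 12 mg/kg (prodrugs calculated as JBP485). Jugular blood 0.083–10 h, centrifuged, plasma JBP485 by UPLC-MS/MS; n=6.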

[6] = AUC (0 to t) in Sprague-Dawley rat assessed as JBP485 level at 12 mg/kg, po by LC-MS/MS analysis; type: ADME, organism-based; settings: in vivo; how it was run: as §3
Rattus norvegicus [7] = test: (§5) Anti-hepatitis activity in ANIT-induced Sprague-Dawley rat model of liver injury assessed as reduction in serum alanine aminotransferase level at 6.25 to 12.5 mg/kg, ip administered 30 mins prior to ANIT challenge and subsequent dosing at 8, 22, 32, and 46 hrs post ANIT challenge and measured 48 hrs post ANIT challenge; type: functional, organism-based
How it was run: (§6)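 ANIT (50 mg/kg ip, olive oil) cholestatic liver injury in male SD rats, 6 per group. Oral or ip dosing (UDCA 100 mg/kg po in CMC-Na) at 30 min before and 8, 22, 32 and 46 h after ANIT. Serum collected at 48 h from the abdominal aorta; ALT and AST activities measured with kits.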

[8] = Tmax in Beagle dog at 12 mg/kg, po by UPLC-MS/MS analysis; type: ADME, organism-based, Canis lupus familiaris; settings: in vivo
How it was run: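 Male beagle dogs, 2 years old, 8–10 kg, dosed orally at 12 mg/kg (prodrug calculated as JBP485) in aqueous solution. Jugular blood taken 0.167–8 h into heparin, centrifuged, plasma JBP485 by UPLC-MS/MS; n=6.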

[9] = Tmax in Sprague-Dawley rat assessed as JBP485 level at 12 mg/kg, po by LC-MS/MS analysis; type: ADME, organism-based; settings: in vivo; how it was run: as §1
Rattus norvegicus [10] = test: as §5, with “25” for “12.5”, “po” for “ip”; type: functional, organism-based; how it was run: as §6
[11] = Ratio of half-life in pH 7.2 phosphate buffer to half-life in Sprague-Dawley rat liver homogenates; type: ADME, tissue-based; settings: tissue homogenate
Rattus norvegicus [12] = test: (§7) Anti-hepatitis activity in ANIT-induced Sprague-Dawley rat model of liver injury assessed as reduction in hepatocellular edema at 3.125 to 25 mg/kg, po administered 30 mins prior to ANIT challenge and subsequent dosing at 8, 22, 32, and 46 hrs post ANIT challenge and measured 48 hrs post ANIT challenge by H and E staining-based assay; type: functional, organism-based
How it was run: (§8)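 ANIT 50 mg/kg ip liver-injury model in male SD rats, 6 per group. Oral or ip treatment at 30 min before and 8, 22, 32 and 46 h after ANIT. Liver excised at 48 h, fixed in 4% formalin, stained with H&E, and examined microscopically for hepatocellular edema and necrosis.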

Rattus norvegicus [13] = test: as §7, with “liver necrosis” for “hepatocellular edema”; type: functional, organism-based; how it was run: as §8
[14] = Cmax in Beagle dog assessed as JBP485 level at 12 mg/kg equiv of JBP485 administered orally by UPLC-MS/MS analysis; type: ADME, organism-based, Canis lupus familiaris; parameters: dose 12 mg/kg, route oral; settings: in vivo, po; how it was run: as §2
[15] = Ratio of half-life in pH 7.2 phosphate buffer to half-life in Sprague-Dawley rat intestinal homogenates; type: ADME, tissue-based; settings: tissue homogenate
[16] = Tmax in Sprague-Dawley rat assessed as JBP485 level at 12 mg/kg equiv of JBP485 administered orally by UPLC-MS/MS analysis; type: ADME, organism-based; settings: in vivo, po; how it was run: as §4

SMILES	Activity (Rattus norvegicus [1])	Tmax [2]	AUCt [3]	AUCt [4]	Tmax [5]	AUCt [6]	Activity (Rattus norvegicus [7])	Tmax [8]	Tmax [9]	Activity (Rattus norvegicus [10])	Ratio [11]	Activity (Rattus norvegicus [12])	Activity (Rattus norvegicus [13])	Cmax [14]	Ratio [15]	Tmax [16]
O=C1N[C@@H](CO)C(=O)N2C[C@H](O)C[C@@H]12	Dose-dependent effect	1.5 h	89.15 nM/ml.hr	81.4 nM/ml.hr	1.25 h	81.4 nM/ml.hr	Active	1.5 h	1.25 h	Active						
CC(C)[C@H](N)C(=O)OC[C@@H]1NC(=O)[C@@H]2C[C@@H](O)CN2C1=O											3 to 35	Active	Active	85.9 nM/ml	3 to 35	0.57 h
